ChEMBL document CHEMBL1765016, “Indolylarylsulfones as HIV-1 non-nucleoside reverse transcriptase inhibitors: new cyclic substituents at indole-2-carboxamide” (J Med Chem, 2011)

Columns and labels:
[1] = biological target: Human immunodeficiency virus type 1 reverse transcriptase (Human immunodeficiency virus 1, UniProt Q72547, L100I); test: Inhibition of HIV1 reverse transcriptase L100I mutant expressed in Escherichia coli assessed as incorporation of [3H]dTTP into poly(rA)/oligo(dT) by scintillation counting
In short: (§1)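 The RT was recombinant p66(His)/p51 heterodimer, mutant form, expressed in E. coli. TCA-precipitable radioactivity on GF/C filters was read by scintillation. IC50 is the concentration giving 50% inhibition.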

[2] = tested on: Human immunodeficiency virus 1; test: Antiviral activity against wild type HIV1 3B infected in human MT-4 cells assessed as inhibition of virus-induced cytopathicity after 4 days by MTT assay; assay type: functional, organism-based; settings: Human immunodeficiency virus 1, 3B, MT4, 96 h
In short: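 MT-4 cells at 1 × 10⁵ cells/mL, infected at MOI 0.02 (virus titrated as CCID₅₀ in MT-4), dispensed immediately onto serial compound concentrations (DMSO stocks ≥50 mM). Viable cells counted by MTT after 4 days at 37 °C. EC₅₀ is the concentration giving 50% protection of cell viability. Values are means of at least three experiments.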

[3] = Cytotoxicity against human CEM cells by coulter counter analysis; assay type: cell-based; settings: CEM (CCRF-CEM) cells
In short: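 Mock-infected CEM cultures with compound, cell number counted by Coulter counter as percent of untreated control. CC₅₀ (50% reduction in proliferation) was read from plots against concentration. Values are means of two experiments in triplicate.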

[4] = tested on: Human immunodeficiency virus 2; test: Antiviral activity against HIV2 isolate ROD infected in human CEM cells assessed as inhibition of virus-induced cytopathicity after 4 days by microscopic analysis; assay type: functional, organism-based; settings: Human immunodeficiency virus 2, ISOLATE ROD, CCRF-CEM, 96 h
In short: (§2)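 CEM cells (~3 × 10⁵ cells/mL) infected with ~100 CCID₅₀ virus per mL, seeded into wells with compound dilutions. Syncytia (giant cell) formation scored microscopically after 4 days at 37 °C. EC₅₀ is the concentration protecting cells by 50%. Values are means of two experiments in triplicate.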

[5] = tested on: Human immunodeficiency virus 1; test: Antiviral activity against HIV1 harboring reverse transcriptase Y181C mutant infected in human MT-4 cells assessed as inhibition of virus-induced cytopathicity after 4 days by MTT assay; assay type: functional, organism-based; settings: Human immunodeficiency virus 1, MT4, 96 h
In short: (§3)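 MT-4 cells at 1 × 10⁵ cells/mL were infected with RT-mutant HIV-1 at a multiplicity of infection of 0.02. They were plated at once with serial compound dilutions (DMSO stocks of 50 mM or higher). […] Virus stocks had been titrated in MT-4 cells as CCID50.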

[6] = Selectivity index, CC50 for human CEM cells to IC50 for HIV1 3B; assay type: functional, CCRF-CEM
In short: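 Ratio of CC₅₀ (Coulter count, mock-infected CEM) to EC₅₀ (CEM, HIV-1 IIIB, microscopic syncytia scoring at day 4).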

[7] = tested on: Human immunodeficiency virus 1; test: Antiviral activity against HIV1 harboring reverse transcriptase E138K mutant infected in human MT-4 cells assessed as inhibition of virus-induced cytopathicity after 4 days by MTT assay; assay type: functional, organism-based; settings: Human immunodeficiency virus 1, MT4, 96 h; in short: as §3
[8] = tested on: Human immunodeficiency virus 1; test: Antiviral activity against wild type HIV1 3B infected in human CEM cells assessed as inhibition of virus-induced cytopathicity after 4 days by microscopic analysis; assay type: functional, organism-based; settings: Human immunodeficiency virus 1, 3B, CCRF-CEM, 96 h; in short: as §2
[9] = tested on: Human immunodeficiency virus 1; test: Antiviral activity against HIV1 harboring reverse transcriptase L100I mutant infected in human MT-4 cells assessed as inhibition of virus-induced cytopathicity after 4 days by MTT assay; assay type: functional, organism-based; settings: Human immunodeficiency virus 1, MT4, 96 h; in short: as §3
[10] = biological target: Human immunodeficiency virus type 1 reverse transcriptase (Human immunodeficiency virus 1, UniProt Q72547, K103N); test: Inhibition of HIV1 reverse transcriptase K103N mutant expressed in Escherichia coli assessed as incorporation of [3H]dTTP into poly(rA)/oligo(dT) by scintillation counting; in short: as §1
[11] = tested on: Human immunodeficiency virus 1; test: Antiviral activity against HIV1 harboring reverse transcriptase Y188L mutant infected in human MT-4 cells assessed as inhibition of virus-induced cytopathicity after 4 days by MTT assay; assay type: functional, organism-based; settings: Human immunodeficiency virus 1, MT4, 96 h; in short: as §3
[12] = tested on: Human immunodeficiency virus 1; test: Antiviral activity against […] harboring reverse transcriptase K103N mutant infected in human MT-4 cells assessed as inhibition of virus-induced cytopathicity after 4 days by MTT assay; assay type: functional, organism-based; settings: Human immunodeficiency virus 1, MT4, 96 h; in short: as §3
[13] = biological target: Human immunodeficiency virus type 1 reverse transcriptase (Human immunodeficiency virus 1, UniProt Q72547); test: Inhibition of HIV1 wild type reverse transcriptase expressed in Escherichia coli assessed as incorporation of [3H]dTTP into poly(rA)/oligo(dT) by scintillation counting
In short: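 Template was poly(rA)/oligo(dT) 10:1 (0.3 μM 3′-OH ends) with 10 μM [³H]dTTP, at 37 °C. TCA-precipitable counts were taken on GF/C filters. IC₅₀ is 50% inhibition of RT activity.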

[14] = biological target: Human immunodeficiency virus type 1 reverse transcriptase (Human immunodeficiency virus 1, UniProt Q72547, Y181I); test: Inhibition of HIV1 reverse transcriptase Y181I mutant expressed in Escherichia coli assessed as incorporation of [3H]dTTP into poly(rA)/oligo(dT) by scintillation counting; in short: as §1

Row | SMILES | IC50 [1] [nM] | EC50 [2] [nM] | CC50 [3] [nM] | EC50 [4] [nM] | EC50 [5] [nM] | Selectivity Index [6] | EC50 [7] [nM] | EC50 [8] [nM] | EC50 [9] [nM] | IC50 [10] [nM] | EC50 [11] [nM] | EC50 [12] [nM] | IC50 [13] [nM] | IC50 [14] [nM]
1 | Cc1cc(C)cc(S(=O)(=O)c2c(C(=O)NCc3ccccc3)[nH]c3ccc([N+](=O)[O-])cc23)c1 | 14 | 10 | 8000 | > 2000 | 54 | 1290 | 16 | 6.2 | 7 | 459 | 470 | 11 | 17 | > 40000
2 | Cc1cc(C)cc(S(=O)(=O)c2c(C(=O)NCCc3ccccc3)[nH]c3ccc(Cl)cc23)c1 | 27 | 21 | 185000 | > 50000 | 100 | 32456 | 65 | 5.7 | 19 | 10400 | > 1000 | 52 | 77 | > 40000
3 | Cc1cc(C)cc(S(=O)(=O)c2c(C(=O)NCc3ccccc3)[nH]c3ccc(Cl)cc23)c1 | 15 | 11 | 244000 | > 10000 | 46 | – | 18 | 5.7 | 6.1 | > 40000 | 480 | 11 | 21 | > 40000
4 | Cc1cc(C)cc(S(=O)(=O)c2c(C(=O)NCc3ccccc3)[nH]c3ccc(Br)cc23)c1 | 273 | 16 | 172000 | > 2000 | 59 | 30175 | 51 | 5.7 | 11 | 1850 | ≥ 450 | 15 | 1050 | > 40000
5 | Cc1cc(C)cc(S(=O)(=O)c2c(C(=O)NCCN3CCCC3)[nH]c3ccc(Cl)cc23)c1 | 248 | 19 | 7100 | > 2000 | 380 | 418 | 260 | 17 | 84 | 660 | > 1000 | 80 | 80 | > 40000
6 | Cc1cc(C)cc(S(=O)(=O)c2c(C(=O)NCCn3cccc3)[nH]c3ccc([N+](=O)[O-])cc23)c1 | 23 | – | 226000 | > 50000 | – | 32754 | – | 6.9 | – | 272 | – | – | 34 | > 40000
7 | Cc1cc(C)cc(S(=O)(=O)c2c(C(=O)NCCOc3ccccc3)[nH]c3ccc(Cl)cc23)c1 | > 40000 | 300 | 207000 | > 10000 | > 1000 | 7962 | 380 | 26 | 440 | > 40000 | > 1000 | > 1000 | 2390 | > 40000
8 | Cc1cc(C)cc(S(=O)(=O)c2c(C(=O)NCCOc3ccccc3)[nH]c3ccc([N+](=O)[O-])cc23)c1 | > 40000 | – | > 500000 | > 2000 | – | >17241 | – | 29 | – | > 40000 | – | – | 950 | > 40000
9 | Cc1cc(C)cc(S(=O)(=O)c2c(C(=O)NCN3CCCCC3)[nH]c3ccc([N+](=O)[O-])cc23)c1 | 10 | – | 12000 | 7500 | – | 3871 | – | 3.1 | – | 307 | – | – | 13 | 999
10 | Cc1cc(C)cc(S(=O)(=O)c2c(C(=O)NCCOc3ccccc3)[nH]c3ccc(Cl)c(F)c23)c1 | 68 | – | 11000 | > 2000 | – | 549 | – | 19 | – | 18500 | – | – | 66 | > 40000
11 | Cc1cc(C)cc(S(=O)(=O)c2c(C(=O)NCCN3CCOCC3)[nH]c3ccc(Br)cc23)c1 | 108 | – | 409000 | > 50000 | – | 2406 | – | 170 | – | 1360 | – | – | 63 | > 40000
12 | Cc1cc(C)cc(S(=O)(=O)c2c(C(=O)NCCN3CCCC3)[nH]c3ccc(Br)cc23)c1 | 315 | – | 5600 | > 2000 | – | 351 | – | 16 | – | 697 | – | – | 65 | > 40000
13 | Cc1cc(C)cc(S(=O)(=O)c2c(C(=O)NCN3CCOCC3)[nH]c3ccc([N+](=O)[O-])cc23)c1 | 99 | – | 46000 | ≥ 10000 | – | 7931 | – | 5.8 | – | 864 | – | – | 150 | 1600
14 | Cc1cc(C)cc(S(=O)(=O)c2c(C(=O)NCN3CCOCC3)[nH]c3ccc(Cl)c(F)c23)c1 | 241 | – | 38000 | > 10000 | – | 15200 | – | 2.5 | – | 1170 | – | – | 80 | 10200
